These results are taken from the array DNA melting data of Ke et al. (doi:10.1101/2024.01.08.574731).

Data set [1] is described as follows: melting temperature; fluorescence melt of hairpins on a sequencing array, two-state fit, raised by 9.35 °C to match UV melts. The settings on record: sodium 0.088 M. The method, boiled down:
(§1)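 On a sequenced MiSeq flow cell, library hairpins with annealed Cy3 and quencher oligos were imaged for Cy3 fluorescence in 2.5 °C steps up to 60 °C, in 50 mM Na-HEPES pH 8.0, 25 mM NaCl. Normalisation used pre-quench Cy3 and control constructs. Bootstrapped two-state fits gave melting temperature and folding enthalpy, combined by inverse variance across four replicates and with fitted temperatures raised by 9.35 °C to match UV melts.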

Data set [2] in a line: folding enthalpy; higher = less favourable; fluorescence melt of hairpins on a sequencing array, two-state fit. Conditions: sodium 0.088 M. The method, boiled down: as §1

For GGCCGCCGAAAGGCGCC (((.(((....)))))), in data set [1], the Tm is 68.2 °C. In addition, the folding enthalpy in data set [2] is -12.8 kcal/mol.
In the same order, the values of GGCCGCGAAAGCGGGGCC ((((((....)))..))) are 63.6 °C and -12.7 kcal/mol.
The matching figures for GGCCGCGAAAGCGTCGCC ((((((....)))..))): 55.9 °C and -16.7 kcal/mol.
The matching figures for GGCCGGCGAAAGCCGCC (((.(((....)))))): 65.3 °C and -12 kcal/mol.
For the sequence GGCCGTCGAAAGACCGCC (((.(((....))).))), in data set [1], the Tm turned out to be 53 °C. For the same sequence, the folding enthalpy in data set [2] was -42.5 kcal/mol.
In the case of GGCCTACGAAAGTACGCC (((.(((....))).))), the Tm in data set [1] was determined as 47.4 °C. For the same sequence, the folding enthalpy in data set [2] was -26.4 kcal/mol.
Regarding GGCCTAGAAATAGGCC ((((((....)))))), in data set [1], the Tm was 62.8 °C. The folding enthalpy in data set [2] is -34.9 kcal/mol.
The matching figures for GGCCTAGGAAACCAGGCC (((((.(....).))))): 53.9 °C and -49.6 kcal/mol.
The matching figures for GGCCTAGGAAACTAGGCC (((((((....))))))): 68.6 °C and -32.8 kcal/mol.
In the same order, the values of GGCCTCACGAAAGTGGCC (((..(((....)))))) are 53.7 °C and -21.9 kcal/mol.
Regarding GGCCTCGAAAGAGCAGCC ((((((....)))..))), the Tm in data set [1] came to 47.6 °C. In data set [2], the folding enthalpy was -22.3 kcal/mol.
The matching figures for GGCCTCGAAAGAGTGGCC ((((((....)))..))): 54.4 °C and -36.6 kcal/mol.
Regarding GGCCTCGGAAACGGGGCC ((((.((....)).)))), the Tm in data set [1] is 66.6 °C. Besides, the folding enthalpy in data set [2] was -35.3 kcal/mol.
The matching figures for GGCCTCGGAAACGGGGTC (.((.((....)).)).): 48.6 °C and -37.2 kcal/mol.
The matching figures for GGCCTGGGAAACCGGGTC (.((.((....)).)).): 49 °C and -27.7 kcal/mol.
The matching figures for GGCCTGGGAAACTAGGCC (((((.(....).))))): 59.2 °C and -49.7 kcal/mol.
As to GGCCTTCGAAAGAACGCC (((.(((....))).))), the Tm in data set [1] amounted to 44.4 °C. In addition, the folding enthalpy in data set [2] was -30.7 kcal/mol.
In the same order, the values of GGCCTTGGAAACAAGACC ((.((((....)))).)) are 44.7 °C and -29.1 kcal/mol.
The matching figures for GGCGAAGGAAACCTCGCC (((((.(....).))))): 55.3 °C and -46.7 kcal/mol.
The matching figures for GGCGAAGGAAACTCCGCC ((((.((....)).)))): 51.1 °C and -34.4 kcal/mol.
With GGCGAAGGAAACTTCACC ((.((((....)))).)), the Tm in data set [1] stood at 42.6 °C. The folding enthalpy in data set [2] was -32.8 kcal/mol.
The matching figures for GGCGAAGGAAACTTTGCC (((.(((....))).))): 53.2 °C and -35.8 kcal/mol.
For the sequence GGCGAATCGAAAGATGCC (((..(((....)))))), the Tm in data set [1] was 46.1 °C. Besides, the folding enthalpy in data set [2] is -22.5 kcal/mol.
In the same order, the values of GGCGACACGAAAGTGGCC (((..(((....)))))) are 53.1 °C and -15.1 kcal/mol.
In the same order, the values of GGCGACGAAAGTCACGCC ((((((....)))..))) are 54.1 °C and -27.4 kcal/mol.
The matching figures for GGCGACGAAAGTCCGCC ((((((....))).))): 63.6 °C and -32.2 kcal/mol.
On to GGCGACGAAAGTCGTGCC ((((((....)))..))), for which the Tm in data set [1] amounted to 51.2 °C. The folding enthalpy in data set [2] is -12.7 kcal/mol.
The matching figures for GGCGACGAAAGTCTGCC ((((((....))).))): 59.2 °C and -36.6 kcal/mol.
Take GGCGACGGAAACGCCACC ((.(.((....)).).)): in data set [1], the Tm turned out to be 46 °C. For the same sequence, the folding enthalpy in data set [2] was -16.9 kcal/mol.
In the same order, the values of GGCGAGGGAAACCCCGCC ((((.((....)).)))) are 57.9 °C and -46.8 kcal/mol.
As to GGCGATCGAAAGATGGCC (((.(((....))).))), in data set [1], the Tm was found to be 57.6 °C. Further, the folding enthalpy in data set [2] is -47.6 kcal/mol.
In the same order, the values of GGCGATGGAAACACCGCC ((((.((....)).)))) are 54 °C and -51.7 kcal/mol.
Consider GGCGATGGAAACGTCGCC (((((.(....).))))), for which, in data set [1], the Tm was 64.6 °C. Further, the folding enthalpy in data set [2] was -48.7 kcal/mol.
The matching figures for GGCGATGGAAACGTCGTC (.(((.(....).))).): 46.2 °C and -39.5 kcal/mol.
The matching figures for GGCGATGGAAACGTTGCC (((.(.(....).).))): 44.9 °C and -37.6 kcal/mol.
In the same order, the values of GGCGCACCGAAAGGTGCC (((..(((....)))))) are 47.5 °C and -6.69 kcal/mol.
With GGCGCAGGAAACTGCACC ((.((((....)))).)), the Tm in data set [1] came to 54.4 °C. For the same sequence, the folding enthalpy in data set [2] was -29.9 kcal/mol.
In the same order, the values of GGCGCATCGAAAGATGCC (((..(((....)))))) are 45.2 °C and -9.42 kcal/mol.
In the same order, the values of GGCGCCACGAAAGTGGCC (((..(((....)))))) are 48.8 °C and -6.73 kcal/mol.
In the same order, the values of GGCGCCCGAAAGGGGCC (((.(((....)))))) are 67.4 °C and -17.2 kcal/mol.
Turning to GGCGCCGAAAGGCCAGCC ((((((....)))..))), in data set [1], the Tm was 61 °C. Further, the folding enthalpy in data set [2] was -21.1 kcal/mol.
The matching figures for GGCGCCGAAAGGCGTGCC ((((((....)))..))): 54.2 °C and -9.73 kcal/mol.
The matching figures for GGCGCCGAAAGGCTAGCC ((((((....)))..))): 61.7 °C and -21.6 kcal/mol.
The matching figures for GGCGCCGAAAGGCTGCC ((((((....))).))): 67.1 °C and -19.4 kcal/mol.
With GGCGCCGCGAAAGCGGCC (((..(((....)))))), the Tm in data set [1] was 49.1 °C. For the same sequence, in data set [2], the folding enthalpy is -5.39 kcal/mol.
The matching figures for GGCGCCTCGAAAGAGGCC (((..(((....)))))): 50.5 °C and -8.15 kcal/mol.
In the same order, the values of GGCGCTGCGAAAGCAGCC (((..(((....)))))) are 58.1 °C and -6.28 kcal/mol.
With GGCGCTGGAAACGGCGTC (.(((.(....).))).), the Tm in data set [1] was found to be 54.3 °C. The folding enthalpy in data set [2] is -28 kcal/mol.
The matching figures for GGCGGACGAAAGTCGCC (((.(((....)))))): 68.5 °C and -28.2 kcal/mol.
On to GGCGGAGGAAACCCCGCC (((((.(....).))))), for which the Tm in data set [1] is 64.5 °C. The folding enthalpy in data set [2] was -33.4 kcal/mol.
In the case of GGCGGCGAAAGCCATGCC ((((((....)))..))), in data set [1], the Tm came out at 59.8 °C. In data set [2], the folding enthalpy is -16.5 kcal/mol.
Regarding GGCGGCGAAAGCCTAGCC ((((((....)))..))), the Tm in data set [1] amounted to 60.8 °C. Further, the folding enthalpy in data set [2] is -21.3 kcal/mol.
As to GGCGGCGCGAAAGCGGCC (((..(((....)))))), the Tm in data set [1] was 59.5 °C. Besides, the folding enthalpy in data set [2] was -9.35 kcal/mol.
For the sequence GGCGGGCCGAAAGGCGCC (((..(((....)))))), the Tm in data set [1] is 62.3 °C. Further, the folding enthalpy in data set [2] was -13.2 kcal/mol.
The matching figures for GGCGGGGGAAACCCCGTC (.(((((....))))).): 65.1 °C and -22.7 kcal/mol.
In the same order, the values of GGCGGGGGAAACCCTGCC (((.(((....))).))) are 65.2 °C and -27 kcal/mol.
In the same order, the values of GGCGGTCGAAAGACGGCC (((.(((....))).))) are 68.2 °C and -34.5 kcal/mol.
In the case of GGCGGTGGAAACACCGTC (.(((((....))))).), in data set [1], the Tm turned out to be 65.8 °C. The folding enthalpy in data set [2] was -23.9 kcal/mol.
With GGCGTACCGAAAGGTGCC (((..(((....)))))), in data set [1], the Tm was determined as 54.7 °C. Moreover, the folding enthalpy in data set [2] was -33.2 kcal/mol.
In the same order, the values of GGCGTATCGAAAGATGCC (((..(((....)))))) are 47.9 °C and -22.5 kcal/mol.
On to GGCGTCCCGAAAGGGGCC (((..(((....)))))), for which, in data set [1], the Tm came to 50.4 °C. Moreover, the folding enthalpy in data set [2] was -14.3 kcal/mol.
In the same order, the values of GGCGTCGAAAGACCCGCC ((((((....)))..))) are 55.3 °C and -17.5 kcal/mol.
In the same order, the values of GGCGTCGAAAGACTGCC ((((((....))).))) are 57 °C and -36.4 kcal/mol.
In the same order, the values of GGCGTGACGAAAGTCGCC (((..(((....)))))) are 57.5 °C and -21.1 kcal/mol.
For GGCGTGGGAAACCACACC ((.((((....)))).)), the Tm in data set [1] is 50.5 °C. In addition, the folding enthalpy in data set [2] is -35.3 kcal/mol.
The matching figures for GGCGTTGGAAACAACACC ((.((((....)))).)): 46.7 °C and -33.6 kcal/mol.
The matching figures for GGCGTTGGAAACAACGTC (.(((((....))))).): 57.8 °C and -25.4 kcal/mol.
In the same order, the values of GGCGTTGGAAACAGCGTC (.((.((....)).)).) are 44.6 °C and -21.9 kcal/mol.
GGCTAAACGAAAGTTGCC (((..(((....)))))): the Tm in data set [1] came out at 47.6 °C. The folding enthalpy in data set [2] was -22.5 kcal/mol.
The matching figures for GGCTAACCGAAAGGTGCC (((..(((....)))))): 53.6 °C and -22.4 kcal/mol.
In the same order, the values of GGCTAACGAAAGTTCGCC (((.(((....))).))) are 52.9 °C and -44.2 kcal/mol.
The matching figures for GGCTAACGAAAGTTGGCC (((.(((....))).))): 60.1 °C and -44.2 kcal/mol.
Take GGCTAACGAAAGTTTGCC (((.(((....))).))): the Tm in data set [1] came out at 54.7 °C. Also, the folding enthalpy in data set [2] was -61 kcal/mol.
